Compound activity as filed in PubChem.
Sampled rows, rich in hits. Any-hit rate of the full collection: about 3.7%.
Kir21 inh: inhibitors of mouse Kir2.1 inward-rectifier potassium channel | P35561 | B-score at 10 µM | HEK293-Kir2.1, FluxOR thallium flux fluorescence; stronger effect = lower value | 0.85% of 310,000 active | AID 1672;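 active = fluorescence ratio B-score at or below minus 3 SD of library scores, with starting-brightness B-score within 2 SD, cut at about -4.2 in these data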;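 also: channel flux triggered by added potassium and thallium sulfate stimulus; B-score of peak minus minimum fluorescence over baseline after thallium stimulus; more negative B-score means stronger Kir2.1 block with less thallium influx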
Target sequence (P35561 whole entry, looked up): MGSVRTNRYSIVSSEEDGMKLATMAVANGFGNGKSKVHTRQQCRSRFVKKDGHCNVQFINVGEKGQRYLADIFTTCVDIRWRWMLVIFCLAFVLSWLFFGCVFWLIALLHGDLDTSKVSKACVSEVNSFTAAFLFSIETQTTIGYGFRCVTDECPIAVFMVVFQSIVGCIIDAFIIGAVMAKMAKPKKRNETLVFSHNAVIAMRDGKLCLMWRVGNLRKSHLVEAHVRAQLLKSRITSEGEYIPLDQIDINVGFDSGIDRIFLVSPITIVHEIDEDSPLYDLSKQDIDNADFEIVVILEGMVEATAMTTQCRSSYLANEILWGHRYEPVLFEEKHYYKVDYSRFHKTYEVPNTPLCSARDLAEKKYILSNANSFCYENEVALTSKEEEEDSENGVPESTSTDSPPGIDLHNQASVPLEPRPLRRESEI
KCNQ1 inh: human KCNQ1 channel inhibition. CHO-K1 KCNQ1, FluxOR thallium flux fluorescence; stronger effect = higher value. B-score at 10 µM. 1.3% of 310,000 active. AID 2642;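 active = compounds whose thallium flux B-score, printed positive for inhibition, exceeds three library SD while starting fluorescence stays within three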;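 also: channel opened by potassium depolarization with thallium stimulus after 20 min compound exposure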
hERG protect: shields human hERG channel from block by proarrhythmic agents; activation (rescue from dofetilide block), less the hit threshold, % at 10 µM; 0.51% of 310,000 active; Q12809; CHO-hERG, FluxOR thallium flux, dofetilide IC70 present; AID 1511;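 active = activation above the mean of controls blocked by dofetilide plus 5 SD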;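 also: thallium influx through hERG after potassium depolarization seen as dye fluorescence rise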
KCNK9 block: human KCNK9 channel inhibition. Q9NPC2. HEK293 KCNK9, FluxOR thallium flux fluorescence; stronger effect = lower value. B-score at 10 µM. 1.2% of 310,000 active;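 active = ratio B-score over 3 SD below the library mean, with starting fluorescence within 5 SD of its mean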;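 also: negative B-score means less thallium flux so channel inhibition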
KCNQ1 act: human KCNQ1 channel potentiation or activation; P51787; CHO-K1 KCNQ1, thallium flux FluxOR fluorescence; stronger effect = higher value; B-score at 10 µM; 0.35% of 310,000 active; AID 2648;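 active = fluorescence ratio B-score, a plate-corrected score, at least three library SD, with initial intensity B-score within 5 SD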
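System: Stable KCNQ1 CHO-K1 line | Incubation: 90 min dye loading and 20 min compound exposure, both at room temperature | Measure: Ratio B score | Medium: Assay buffer for compound exposure, DMSO matched across wells | Compound dosing: Single-concentration screen | Probe or stimulus: K+/Tl+ depolarizing stimulus | Measured by: Kinetic FluxOR fluorescence, 10 s baseline plus 110 s post-stimulus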
KCNK3 inh: human KCNK3 channel inhibition, primary screen; O14649; CHO-KCNK3 thallium flux, FluxOR fluorescence; stronger effect = lower value; B-score at 10 µM; 0.84% of 340,000 active; AID 602410;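 active = B-score under library mean minus 4 SD, starting fluorescence ratio at most library mean plus 5 SD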;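 also: more negative B-score means stronger inhibition of thallium flux through KCNK3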
* marks the source's active call; other numbers are inactive results; i = inactive; x = no result shown.

SMILES	Kir21 inh	KCNQ1 inh	hERG protect	KCNK9 block	KCNQ1 act	KCNK3 inh
O=S(=O)(c1ccccc1)N1N=C(c2ccc(Cl)cc2)CC1c1ccco1 (configuration not stated)	x	x	x	x	x	i
CCOC(=O)C1=C(C)N=C2SC(C(=O)OC)=CC(=O)N2C1c1ccc(F)cc1 (configuration not stated)	-5.4*	i	-13	i	i	i
Cc1cccc(N=C2NC(=O)C(CO)(CO)S2)c1	1.9	i	-9	i	i	i
Cc1ccc(CN2CCN(/N=C/c3ccccc3)CC2)cc1	-0.27	i	-8	i	i	i
O=C(Nc1nc2ccc(SC(F)F)cc2s1)c1ccc(NS(=O)(=O)c2ccc(F)c(F)c2)cc1	3.9	i	-4	-6.8*	i	i
CC(C)N(Cc1ccccc1)C(=O)CN1C(=O)NC2(CCCCCC2)C1=O	x	x	x	x	x	i
CC(C)c1cccc(C(C)C)c1NC(=O)COC(=O)[C@H](C)NC(N)=O	-1.5	i	11*	i	i	i
Cc1ccc(OS(=O)(=O)c2ccc(N3C(=O)CCC3=O)cc2)cc1	0.51	i	-5	i	i	i
Cc1ccc(N2C(=O)c3ccccc3C2Nc2ccc(S(=O)(=O)N3CCOCC3)cc2)nc1 (configuration not stated)	0.53	i	-10	i	i	i
COC(=O)c1cccc(Nc2nc(-c3cccnc3)nc3ccccc23)c1	0.23	i	-6	i	i	i
Cc1nnc(NC(=O)c2sc3nc(-c4cccs4)cc(C(F)(F)F)c3c2N)s1	0.02	6*	-19	i	i	i
COc1ccc(N(Cc2ccccc2)S(=O)(=O)c2cccc(C(=O)Nc3ncccc3C)c2)cc1	x	x	x	x	x	i
O=C(N=C1c2ccccc2CN1c1ccc(F)c(Cl)c1)c1cccnc1Cl	-0.21	i	-7	-11*	i	x
COc1ccc(C(C(=O)Nc2ccc(C(C)C)cc2)N(Cc2ccco2)C(=O)CC2NC(=O)NC2=O)cc1 (configuration not stated)	0.1	6*	-3	i	i	i
Cc1ccc(C)c(NS(=O)(=O)c2c(C)ccc3nsnc23)c1	-3.1	i	-11	i	i	i
Cc1csc(NC(=O)CCC(=O)N(CC(=O)NC2CCCCC2)c2ccccc2)n1	2.1	i	-8	i	i	i
O=C(c1cc(-c2ccccc2)nn1-c1ccccc1)N1CCN(S(=O)(=O)c2cccc(F)c2)CC1	0.02	i	-9	i	i	i
O=S(=O)(Nc1cccnc1Cl)c1ccc(-c2ccccc2)cc1	-1.2	i	-8	i	i	i
CCOc1ccc(CN(C)Cc2cc(=O)oc3cc(C)c(Cl)cc23)cc1	1.6	i	-2	i	i	i
COc1ccc(CN2CCN(Cc3ccc4ccccc4c3)CC2)cc1OC	-0.27	i	-12	i	i	i
CC(C)COc1ccc(C(=O)NC(CC(C)C)C(=O)O)cc1 (configuration not stated)	2.5	i	-3	i	i	i
COc1ccc(C)cc1Nc1n[n+](-c2ccccc2)c(-c2cc(OC)c(OC)cc2Br)s1	-6*	7*	-21	i	i	i
CCOc1ccccc1C(=O)NC1CC2CCCC(C1)N2Cc1nnnn1Cc1ccco1 (configuration not stated)	1.2	i	22*	i	i	i
O=C(COc1cc2oc(=O)c3c(c2cc1Cl)CCCC3)NCC1CCC(C(=O)O)CC1 (configuration not stated)	0.57	i	-11	i	i	i
CCCCN1CC(COCc2ccccc2)Oc2cc(Br)ccc2S1(=O)=O (configuration not stated)	x	x	x	x	x	i
SMILES	Kir21 inh	KCNQ1 inh	hERG protect	KCNK9 block	KCNQ1 act	KCNK3 inh
O=C(Cn1c(=O)n(-c2ccccc2)c(=O)c2sccc21)N1CCCC1	-3.1	6*	-24	i	i	i
COC(=O)c1ccccc1NC(=O)CSc1nnc(-c2cccnc2)o1	1.2	i	-4	i	i	i
C=CCn1c(SCC)nc2sc3c(c2c1=O)CCc1ccccc1-3	0.33	i	-10	i	i	i
COc1ccc(-n2c(SCC(=O)N3CCCCC3)nnc2-c2cccnc2)cc1	-2.4	i	6.4*	i	i	i
COc1cccc(C(=O)Nc2nnc(S(=O)(=O)N(C)Cc3ccc(F)cc3)s2)c1	-0.35	i	-5	i	i	i
COc1ccc(-c2csc(NC(=S)NC(=O)c3cccs3)n2)cc1OC	1.2	i	0	-7.9*	11*	i
O=C(COC(=O)C1C2CC3OC(=O)C1C3C2)Nc1ccc(Cl)cc1 (configuration not stated)	2.3	i	12*	i	17*	i
Cc1ccc(N2CC(C(=O)Nc3nnc(SCC(N)=O)s3)CC2=O)cc1 (configuration not stated)	-1.5	i	-5	i	i	i
COC(=O)C1=C(C(=O)OC)[C@@H]2N(Cc3ccccc3)c3ccccc3[C@@]23C[C@@H](C(=O)OC)N(C(=O)c2cccs2)C3=N1	0.48	i	-2	-7.9*	i	i
CCOC(=O)N1CCC2CC1c1cc(-c3cccc(OC)c3)ccc12 (configuration not stated)	x	x	x	x	x	i
C/C(=C/CCC(C)C1CCC2(C)C3CCC4C(C)(C)C(=O)CCC4(C)C3=CCC12C)C(=O)O (configuration not stated)	1.9	i	9.5*	i	29*	x
CCOc1ccc2nc(SCC(=O)NNC(=O)c3ccco3)c(C)cc2c1	-0.28	i	1	i	i	i
COc1ccc(/C=N\NC(=O)c2ccccc2Br)cc1COc1c(F)c(F)cc(F)c1F	-0.31	6*	-9	i	i	i
COc1ccc(NC(=O)Nc2cc(C)ccc2F)cc1	-0.72	i	5.1*	i	i	i
Cc1cc(OCC(=O)NNC(=S)NCC2CCCO2)cc(C)c1Cl (configuration not stated)	-2.8	i	-13	i	i	i
CC(C(=O)Nc1ccc(OCc2ccccc2)cc1)N1CCCC1 (configuration not stated)	1.5	i	-11	i	i	i
O=c1ccc(N=Nc2ccccc2)ccc1O	-0.04	i	49*	i	79*	i
COc1ccccc1C(=O)Nc1ccc2[nH]ncc2c1	0.01	i	0	i	9*	i
CCOc1cc(C2Nc3ccccc3C(=O)N2c2ccccc2)c(Br)cc1OCC(=O)O (configuration not stated)	0.61	i	-7	i	i	i
CCCN1CCN(CCCNC(=O)c2cc3c(s2)-c2c(C)cccc2OC3)CC1	-0.85	i	-19	i	i	i
CCCCCCCC(=O)Nc1ccc(C(=O)N/N=C/c2cccc([N+](=O)[O-])c2)cc1	-0.91	i	8.9*	i	i	i
C=CCNC(=S)Nc1sc2c(c1C(=O)OCC)CC(C(C)C)OC2 (configuration not stated)	1.1	i	-1	i	48*	i
